The values below come from ChEMBL document CHEMBL4354843, “Structure-Based Design of a Potent and Selective Covalent Inhibitor for SRC Kinase That Targets a P-Loop Cysteine” (J Med Chem, 2020).

Assay [1] concerns Receptor-type tyrosine-protein kinase FLT3 (Homo sapiens), P36888 [UNDEFINED MUTATION]. The experiment in a line: Binding affinity to human partial length FLT3 ITD/F691L double mutant expressed in bacterial expression system assessed as residual binding level at 1 uM by Kinomescan method relative to control. Summed up:
(§1)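 KinomeScan active site-directed competition binding panel (468 kinases), compound tested at 1 μM. Result expressed as remaining kinase signal versus DMSO control (percent of control).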

The target of assay [2] is Cyclin-dependent kinase 4/cyclin D1 (Homo sapiens) (UniProt P11802+P24385). Briefly: Binding affinity to wild-type human full length CDK4/cyclinD1 (M1 to E303 residues) expressed in mammalian expression system assessed as residual binding level at 1 uM by Kinomescan method relative to control. In a few lines: (§2)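 Active-site-directed KinomeScan competition binding panel covering 468 kinases, compound tested at 1 μM. Each readout is the kinase signal remaining with compound, expressed as a percentage of the DMSO control. […]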

The target in assay [3] is Mitogen-activated protein kinase 8 (Homo sapiens) (UniProt P45983). Briefly: Binding affinity to wild-type human full length JNK1 (M1 to Q384 residues) expressed in mammalian expression system assessed as residual binding level at 1 uM by Kinomescan method relative to control. Summed up:
(§3)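 KinomeScan, an active site-directed competition binding panel of 468 kinases. The test compound was at 1 μM. The readout is remaining kinase binding as a percentage of the DMSO control. Scores above 35% were treated as weak binding and not listed.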

Assay [4] deals with Proto-oncogene tyrosine-protein kinase ROS (Homo sapiens) (UniProt P08922). Briefly: Binding affinity to wild-type human partial length ROS1 (A1921 to N2240 residues) expressed in bacterial expression system assessed as residual binding level at 1 uM by Kinomescan method relative to control.
The next assay deals with MDA-MB-231. Briefly: Antiproliferative activity against human MDA-MB-231 cells assessed as reduction in cell viability incubated for 72 hrs by cell-titer glo assay. To be noted: MDA-MB-231, 72 h.
The target in assay [5] is Serine/threonine-protein kinase Chk1 (Homo sapiens) (UniProt O14757). The experiment in a line: Binding affinity to wild-type human partial length CHEK1 (M1 to G289 residues) expressed in bacterial expression system assessed as residual binding level at 1 uM by Kinomescan method relative to control.
Assay [6] concerns the target Tyrosine-protein kinase Lyn (Homo sapiens) (UniProt P07948). The experiment in a line: Binding affinity to wild-type human partial length LYN (C219 to Q511 residues) expressed in bacterial expression system assessed as residual binding level at 1 uM by Kinomescan method relative to control. In a few lines: (§4)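 Active-site-directed competition binding panel of 468 kinases (KinomeScan), compound at 1 μM. The read-out is kinase remaining bound, given as a percentage of the DMSO control. […]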

In assay [7] the target is Mitogen-activated protein kinase 12 (Homo sapiens) (UniProt P53778). Briefly: Binding affinity to wild-type human full length p38-gamma (M1 to L367 residues) expressed in mammalian expression system assessed as residual binding level at 1 uM by Kinomescan method relative to control. In a few lines:
as §3

For assay [8], the target named is Peripheral plasma membrane protein CASK (Homo sapiens) (UniProt O14936). The experiment in a line: Binding affinity to wild-type human partial length CASK (M1 to H315 residues) expressed in mammalian expression system assessed as residual binding level at 1 uM by Kinomescan method relative to control.
The subject of assay [9] is Tyrosine-protein kinase ABL1 (Homo sapiens), P00519 [F317L]. The experiment in a line: Binding affinity to human non-phosphorylated ABL1 F317L mutant (S229 to K512 residues) expressed in mammalian expression system assessed as residual binding level at 1 uM by Kinomescan method relative to control. In a few lines:
as §1

For assay [10], the target named is Interleukin-1 receptor-associated kinase 1 (Homo sapiens) (UniProt P51617). The experiment in a line: Binding affinity to wild-type human partial length IRAK1 (R194 to S712 residues) expressed in mammalian expression system assessed as residual binding level at 1 uM by Kinomescan method relative to control.
For assay [11], the target named is Dual specificity mitogen-activated protein kinase kinase 3 (Homo sapiens) (UniProt P46734). Briefly: Binding affinity to wild-type human full length MEK3 (M1 to S318 residues) expressed in mammalian expression system assessed as residual binding level at 1 uM by Kinomescan method relative to control. Summed up:
as §3

In assay [12] the target is Ephrin type-B receptor 6 (Homo sapiens) (UniProt O15197). Briefly: Binding affinity to wild-type human partial length EPHB6 (Q634 to P948 residues) expressed in mammalian expression system assessed as residual binding level at 1 uM by Kinomescan method relative to control. Summed up: as §4
Assay [13] addresses AP2-associated protein kinase 1 (Homo sapiens) (UniProt Q2M2I8). The experiment in a line: Binding affinity to human wild-type AAK1 (G25 to L333 residues) expressed in bacterial expression system assessed as residual binding level at 1 uM by Kinomescan method relative to control. In a few lines:
as §2

Assay [14] has as its target Serine/threonine-protein kinase MARK2 (Homo sapiens) (UniProt Q7KZI7). The experiment in a line: Binding affinity to wild-type human partial length MARK2 (M1 to R450 residues) expressed in bacterial expression system assessed as residual binding level at 1 uM by Kinomescan method relative to control.
The target of assay [15] is Calcium/calmodulin-dependent protein kinase type II subunit beta (Homo sapiens) (UniProt Q13554). The experiment in a line: Binding affinity to wild-type human partial length CAMK2B (M1 to Q380 residues) expressed in bacterial expression system assessed as residual binding level at 1 uM by Kinomescan method relative to control.
In assay [16] the target is Dual specificity mitogen-activated protein kinase kinase; MEK1/2 (Homo sapiens) (UniProt P36507+Q02750). The experiment in a line: Inhibition of MEK1/2 in human HCC827 cells assessed as blocking of MEK1/2 pulldown at 1 uM in presence of TL13-68 incubated for 2 hrs by Western blot analysis. The format is cell-based. In a few lines: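 H1975 or HCC827 cells treated with 1 μM compound or DMSO for 2 h, rinsed twice in cold PBS, and lysed in M-PER with protease/phosphatase inhibitors. Lysate rocked overnight at 4 °C with 1 μM TL13-68, then streptavidin pulldown with five cold washes. Bound kinases detected by Western blot. Two independent experiments.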
Background: In western blotting, separated proteins are transferred to a membrane and probed.

The target in assay [17] is Cyclin-dependent kinase 3 (Homo sapiens) (UniProt Q00526). The experiment in a line: Binding affinity to wild-type human full length CDK3 (M1 to H305 residues) expressed in bacterial expression system assessed as residual binding level at 1 uM by Kinomescan method relative to control. In a few lines:
as §2

The target in assay [18] is Serine/threonine-protein kinase PAK 5 (Homo sapiens) (UniProt Q9P286). The experiment in a line: Binding affinity to wild-type human partial length PAK7 (Y400 to H719 residues) expressed in bacterial expression system assessed as residual binding level at 1 uM by Kinomescan method relative to control.
The target in assay [19] is Mitogen-activated protein kinase kinase kinase 13 (Homo sapiens) (UniProt O43283). Briefly: Binding affinity to wild-type human full length LZK (M1 to W966 residues) expressed in mammalian expression system assessed as residual binding level at 1 uM by Kinomescan method relative to control. Summed up: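 Active-site-directed competition binding panel (KinomeScan) covering 468 kinases. Test agent was screened at 1 μM. The read-out is the remaining kinase signal expressed relative to a DMSO control. Scores above 35%, taken as weak binding, were not reported.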

The source made the active and inactive calls. The rule behind the calls is not given here.

What is called IC50 is the concentration that inhibits the measured activity by half.

Tyrosine-protein kinase ABL1 (Homo sapiens), P00519 [F317L], sequence (P00519 whole entry F317L, the tested form may be a part): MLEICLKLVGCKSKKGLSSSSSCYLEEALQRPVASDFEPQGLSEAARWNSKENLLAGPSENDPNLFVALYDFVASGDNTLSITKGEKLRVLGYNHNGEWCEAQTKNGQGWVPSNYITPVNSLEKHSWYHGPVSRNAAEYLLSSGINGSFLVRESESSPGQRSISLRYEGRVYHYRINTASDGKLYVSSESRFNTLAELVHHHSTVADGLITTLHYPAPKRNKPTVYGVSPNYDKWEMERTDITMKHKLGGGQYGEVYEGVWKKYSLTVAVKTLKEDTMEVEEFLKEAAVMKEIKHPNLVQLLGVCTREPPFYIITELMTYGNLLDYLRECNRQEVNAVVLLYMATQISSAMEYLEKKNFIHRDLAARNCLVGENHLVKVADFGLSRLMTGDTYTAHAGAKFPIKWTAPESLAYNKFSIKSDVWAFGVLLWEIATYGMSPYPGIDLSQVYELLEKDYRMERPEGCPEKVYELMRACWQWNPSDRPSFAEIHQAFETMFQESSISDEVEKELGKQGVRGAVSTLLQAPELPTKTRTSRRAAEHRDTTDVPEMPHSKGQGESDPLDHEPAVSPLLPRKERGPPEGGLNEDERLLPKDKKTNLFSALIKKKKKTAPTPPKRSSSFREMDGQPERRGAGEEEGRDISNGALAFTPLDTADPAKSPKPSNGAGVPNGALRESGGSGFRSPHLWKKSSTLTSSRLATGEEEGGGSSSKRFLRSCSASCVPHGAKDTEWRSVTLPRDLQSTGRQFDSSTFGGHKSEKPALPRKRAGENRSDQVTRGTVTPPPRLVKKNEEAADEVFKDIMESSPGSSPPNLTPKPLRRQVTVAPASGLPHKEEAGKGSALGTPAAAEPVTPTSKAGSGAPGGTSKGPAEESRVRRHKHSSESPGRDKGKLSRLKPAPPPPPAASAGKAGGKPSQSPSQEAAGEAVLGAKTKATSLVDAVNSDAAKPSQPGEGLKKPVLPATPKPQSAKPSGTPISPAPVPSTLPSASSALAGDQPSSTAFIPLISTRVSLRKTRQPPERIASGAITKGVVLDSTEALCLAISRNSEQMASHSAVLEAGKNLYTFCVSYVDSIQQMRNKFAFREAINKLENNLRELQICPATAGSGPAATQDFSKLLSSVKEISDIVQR
Cyclin-dependent kinase 3 (Homo sapiens), sequence (Q00526 whole entry, looked up, the tested form may be a part): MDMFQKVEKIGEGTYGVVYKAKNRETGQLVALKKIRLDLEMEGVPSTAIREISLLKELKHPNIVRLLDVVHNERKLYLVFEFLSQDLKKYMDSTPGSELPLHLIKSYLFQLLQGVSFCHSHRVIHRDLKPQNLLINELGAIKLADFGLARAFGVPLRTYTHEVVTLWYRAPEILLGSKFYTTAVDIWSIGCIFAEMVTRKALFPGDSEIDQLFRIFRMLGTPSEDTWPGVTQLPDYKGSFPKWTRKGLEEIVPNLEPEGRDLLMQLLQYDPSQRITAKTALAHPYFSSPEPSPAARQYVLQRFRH
Proto-oncogene tyrosine-protein kinase ROS (Homo sapiens), sequence (P08922 whole entry, the tested form may be a part): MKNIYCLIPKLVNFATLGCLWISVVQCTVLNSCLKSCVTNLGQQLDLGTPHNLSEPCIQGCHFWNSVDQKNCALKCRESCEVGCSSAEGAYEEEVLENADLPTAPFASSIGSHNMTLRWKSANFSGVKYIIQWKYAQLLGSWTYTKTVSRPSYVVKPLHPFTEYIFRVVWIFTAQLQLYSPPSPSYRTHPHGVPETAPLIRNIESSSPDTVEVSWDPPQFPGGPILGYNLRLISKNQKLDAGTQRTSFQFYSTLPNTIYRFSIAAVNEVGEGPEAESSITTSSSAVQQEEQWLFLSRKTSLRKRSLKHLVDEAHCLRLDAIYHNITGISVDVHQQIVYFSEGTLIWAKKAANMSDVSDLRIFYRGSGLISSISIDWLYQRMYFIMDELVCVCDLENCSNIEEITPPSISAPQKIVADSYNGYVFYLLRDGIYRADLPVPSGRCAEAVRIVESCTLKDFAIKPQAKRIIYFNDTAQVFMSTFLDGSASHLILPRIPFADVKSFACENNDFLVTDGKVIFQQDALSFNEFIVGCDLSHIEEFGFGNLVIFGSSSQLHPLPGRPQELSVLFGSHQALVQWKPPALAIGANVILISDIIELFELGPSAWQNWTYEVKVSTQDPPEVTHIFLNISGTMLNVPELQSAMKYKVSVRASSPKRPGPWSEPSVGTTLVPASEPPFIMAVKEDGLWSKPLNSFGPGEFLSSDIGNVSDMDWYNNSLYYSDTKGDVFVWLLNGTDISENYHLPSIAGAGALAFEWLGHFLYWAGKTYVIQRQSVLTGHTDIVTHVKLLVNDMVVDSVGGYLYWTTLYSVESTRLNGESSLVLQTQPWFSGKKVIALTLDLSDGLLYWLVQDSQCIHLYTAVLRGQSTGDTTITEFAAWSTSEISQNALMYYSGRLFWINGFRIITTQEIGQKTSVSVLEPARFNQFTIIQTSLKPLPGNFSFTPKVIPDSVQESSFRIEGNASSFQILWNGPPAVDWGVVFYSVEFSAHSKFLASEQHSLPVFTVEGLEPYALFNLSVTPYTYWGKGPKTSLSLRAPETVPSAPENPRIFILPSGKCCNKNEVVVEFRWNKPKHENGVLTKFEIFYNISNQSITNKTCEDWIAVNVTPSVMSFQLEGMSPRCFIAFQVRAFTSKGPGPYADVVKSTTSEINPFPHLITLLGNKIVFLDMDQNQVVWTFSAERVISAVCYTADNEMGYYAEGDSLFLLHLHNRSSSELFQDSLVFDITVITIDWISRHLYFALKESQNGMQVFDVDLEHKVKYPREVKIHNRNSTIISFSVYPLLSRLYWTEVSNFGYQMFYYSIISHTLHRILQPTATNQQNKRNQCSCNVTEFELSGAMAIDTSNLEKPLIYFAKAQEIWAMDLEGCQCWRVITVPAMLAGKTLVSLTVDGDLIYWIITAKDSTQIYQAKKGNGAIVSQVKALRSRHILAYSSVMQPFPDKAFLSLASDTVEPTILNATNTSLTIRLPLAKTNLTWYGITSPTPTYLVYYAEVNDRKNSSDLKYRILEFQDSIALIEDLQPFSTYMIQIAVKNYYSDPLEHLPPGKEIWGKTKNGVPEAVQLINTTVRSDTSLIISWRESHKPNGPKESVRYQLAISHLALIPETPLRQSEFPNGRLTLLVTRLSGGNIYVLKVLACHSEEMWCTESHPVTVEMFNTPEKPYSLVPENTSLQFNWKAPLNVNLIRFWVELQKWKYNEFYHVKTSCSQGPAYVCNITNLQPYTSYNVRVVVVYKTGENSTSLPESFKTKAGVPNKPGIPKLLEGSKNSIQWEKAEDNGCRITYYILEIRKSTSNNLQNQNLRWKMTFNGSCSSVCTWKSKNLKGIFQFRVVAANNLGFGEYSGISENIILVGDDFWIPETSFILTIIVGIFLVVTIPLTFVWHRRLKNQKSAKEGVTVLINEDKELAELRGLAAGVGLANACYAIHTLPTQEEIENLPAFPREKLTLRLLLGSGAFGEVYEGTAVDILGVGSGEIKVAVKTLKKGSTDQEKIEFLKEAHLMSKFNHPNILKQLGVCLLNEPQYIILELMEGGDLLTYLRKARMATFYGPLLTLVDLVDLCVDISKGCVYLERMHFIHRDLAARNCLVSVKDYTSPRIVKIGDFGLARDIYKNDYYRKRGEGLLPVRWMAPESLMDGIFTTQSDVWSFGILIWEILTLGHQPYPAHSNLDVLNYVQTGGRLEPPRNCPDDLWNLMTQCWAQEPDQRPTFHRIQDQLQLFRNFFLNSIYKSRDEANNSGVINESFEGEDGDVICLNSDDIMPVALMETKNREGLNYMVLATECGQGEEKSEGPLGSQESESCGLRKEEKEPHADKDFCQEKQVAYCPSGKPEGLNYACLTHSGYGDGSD
Tyrosine-protein kinase Lyn (Homo sapiens), sequence (P07948 2-512 limits assumed): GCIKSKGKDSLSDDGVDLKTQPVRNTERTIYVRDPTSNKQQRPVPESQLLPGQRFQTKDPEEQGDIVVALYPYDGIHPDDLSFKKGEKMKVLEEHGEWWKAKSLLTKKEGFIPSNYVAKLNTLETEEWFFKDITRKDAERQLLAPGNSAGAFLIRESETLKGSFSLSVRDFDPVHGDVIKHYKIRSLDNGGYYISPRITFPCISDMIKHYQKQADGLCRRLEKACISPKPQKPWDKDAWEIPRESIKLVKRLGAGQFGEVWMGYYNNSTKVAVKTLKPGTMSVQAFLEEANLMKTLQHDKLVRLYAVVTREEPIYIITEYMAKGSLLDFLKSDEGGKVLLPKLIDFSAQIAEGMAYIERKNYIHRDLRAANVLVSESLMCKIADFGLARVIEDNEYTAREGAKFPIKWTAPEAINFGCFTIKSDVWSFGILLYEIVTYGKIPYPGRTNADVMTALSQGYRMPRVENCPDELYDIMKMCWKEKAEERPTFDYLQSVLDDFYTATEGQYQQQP
Serine/threonine-protein kinase PAK 5 (Homo sapiens), sequence (Q9P286 whole entry, looked up, the tested form may be a part): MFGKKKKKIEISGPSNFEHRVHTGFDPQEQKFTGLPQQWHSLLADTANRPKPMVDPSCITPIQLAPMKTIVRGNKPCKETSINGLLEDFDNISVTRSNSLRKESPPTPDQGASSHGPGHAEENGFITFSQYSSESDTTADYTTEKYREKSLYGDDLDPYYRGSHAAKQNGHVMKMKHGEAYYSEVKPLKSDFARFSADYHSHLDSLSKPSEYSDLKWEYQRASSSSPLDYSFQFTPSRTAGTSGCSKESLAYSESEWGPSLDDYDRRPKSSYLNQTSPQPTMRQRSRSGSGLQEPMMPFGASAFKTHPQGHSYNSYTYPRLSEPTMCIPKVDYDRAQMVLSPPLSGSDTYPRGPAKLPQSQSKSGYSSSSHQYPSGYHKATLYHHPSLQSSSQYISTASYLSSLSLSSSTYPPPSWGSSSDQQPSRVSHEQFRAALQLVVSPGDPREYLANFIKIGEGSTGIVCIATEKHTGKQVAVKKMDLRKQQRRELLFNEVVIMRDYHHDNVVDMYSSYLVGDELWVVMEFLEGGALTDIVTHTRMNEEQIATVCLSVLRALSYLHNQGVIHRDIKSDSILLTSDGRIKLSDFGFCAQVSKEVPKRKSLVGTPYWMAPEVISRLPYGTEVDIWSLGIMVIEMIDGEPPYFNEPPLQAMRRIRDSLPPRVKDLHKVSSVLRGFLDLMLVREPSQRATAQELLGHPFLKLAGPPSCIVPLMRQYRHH

For `C=CC(=O)Nc1ccccc1Nc1nc(Nc2ccc(N3CCN(C)CC3)cc2)ncc1C(=O)Nc1c(C)cccc1Cl`, the Activity in assay [1] is 85%; in [2], 100%; in assay [3], 88%; in [4], 100%; in assay [5], 100%; in [6], 2.8%. In addition, the Activity in assay [7] amounted to 97%; in assay [8] it was 73%; in [9] it was 0.9%; in assay [10], 100%; in assay [11], 69%; in assay [12], 6%. Also, the Activity in assay [13] came to 100%; in assay [14], 100%; in assay [15], 100%; in assay [17], 100%; in assay [18] it was 100%; in [19], 91%. In addition, in the assay on MDA-MB-231, the IC50 turned out to be 300 nM. In assay [16], the inhibition result is “inactive”.
